Data on four molecules can be found in ChEMBL document CHEMBL1130391, “Novel agonists of 5HT2C receptors. Synthesis and biological evaluation of substituted 2-(indol-1-yl)-1-methylethylamines and 2-(indeno[1,2-b]pyrrol-1-yl)-1-methylethylamines. Improved therapeutics for obsessive compulsive disorder” (J Med Chem, 1997).

For test [1], the target named is T1, 5-hydroxytryptamine receptor 2C (Rattus norvegicus) (UniProt P08909).
T1 sequence (whole entry): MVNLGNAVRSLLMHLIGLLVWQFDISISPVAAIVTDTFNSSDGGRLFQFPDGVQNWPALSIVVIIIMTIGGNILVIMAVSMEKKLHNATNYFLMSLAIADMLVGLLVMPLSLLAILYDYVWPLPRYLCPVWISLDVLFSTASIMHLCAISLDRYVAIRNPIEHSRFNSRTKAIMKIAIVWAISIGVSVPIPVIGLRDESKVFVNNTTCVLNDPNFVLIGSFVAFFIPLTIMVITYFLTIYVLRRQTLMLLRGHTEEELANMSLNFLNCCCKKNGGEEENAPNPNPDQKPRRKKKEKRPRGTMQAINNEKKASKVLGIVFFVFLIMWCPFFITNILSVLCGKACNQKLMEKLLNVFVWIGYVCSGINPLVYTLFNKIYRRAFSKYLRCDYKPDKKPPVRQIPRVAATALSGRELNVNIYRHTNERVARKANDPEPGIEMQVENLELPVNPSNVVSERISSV
The test can be described thus: Induction of penile erection in rats after subcutaneous administration, indicative of 5-HT 2c receptor activation. Format: functional, organism-based. The method, boiled down: (§1)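 Male erection counts in RORO rats, 8 per dose, over 45 min. Drug is given in 0.3% Tween-80 in saline, sc at 5 mL/kg or orally at 10 mL/kg. Vehicle controls are included, and doses are expressed as salt weight. ED₅₀ by probit analysis, or the approximate dose at which half the rats respond.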

Test [2] deals with T1, 5-hydroxytryptamine receptor 2C (Rattus norvegicus). The test can be described thus: The compound was tested for induction of penile erection in rats after peroral administration; Inactive. Type of test: functional, organism-based. The method in brief: as §1
For test [3], the target named is T2, 5-hydroxytryptamine receptor 2C (Homo sapiens, UniProt P28335).
T2 sequence (P28335 whole entry): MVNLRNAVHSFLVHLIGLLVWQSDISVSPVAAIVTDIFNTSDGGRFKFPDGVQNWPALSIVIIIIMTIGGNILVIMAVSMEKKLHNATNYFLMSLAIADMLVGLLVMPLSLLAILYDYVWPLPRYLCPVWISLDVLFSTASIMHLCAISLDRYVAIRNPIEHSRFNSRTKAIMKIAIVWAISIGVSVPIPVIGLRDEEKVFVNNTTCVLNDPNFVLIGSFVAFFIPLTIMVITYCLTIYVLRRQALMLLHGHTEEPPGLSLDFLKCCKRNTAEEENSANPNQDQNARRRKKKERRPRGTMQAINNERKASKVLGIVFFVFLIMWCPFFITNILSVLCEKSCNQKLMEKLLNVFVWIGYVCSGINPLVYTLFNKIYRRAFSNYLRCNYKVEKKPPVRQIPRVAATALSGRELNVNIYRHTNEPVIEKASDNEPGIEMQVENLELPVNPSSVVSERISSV
The test can be described thus: Binding affinity against human 5-hydroxytryptamine 2C receptor using displacement of [3H]DOB. (Displacement assays read how much labelled ligand stays bound in the presence of the test substance.)

The target in test [4] is T3, 5-hydroxytryptamine receptor 2C (Rattus norvegicus, UniProt P08909).
T3 sequence (P08909 whole entry): T1 sequence (whole entry)
Kind of test: Efficacy (pEC50) was evaluated for 5-HT2C receptor-mediated stimulation of IP3 formation in vitro in choroid plexus of the rat. Format: functional, tissue-based. The method in brief: (§2)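 Rat choroid plexus preloaded with [³H]myoinositol for 1 h at 37 °C in oxygenated Krebs. LiCl 10 mM and pargyline 10 µM added, then compound 10 min later. Six concentrations, top 0.1 mM, incubated 0.5 h at 37 °C. Stopped with HClO₄/EDTA, then IP₃ isolated. Three measures per point. Intrinsic activity is the maximum relative to 10 µM 5HT.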

The target in test [5] is 5-hydroxytryptamine receptor 2A (Homo sapiens, UniProt P28223). Kind of test: Binding affinity against human 5-hydroxytryptamine 2A receptor using displacement of [3H]5-HT.
Test [6] deals with T1, 5-hydroxytryptamine receptor 2C (Rattus norvegicus). Kind of test: Intrinsic 5-HT 2c receptor activity as induced IP3 turnover in vitro in rat choroid plexus. Format: functional, tissue-based. The method, boiled down: as §2
Test [7] has as its system Rattus norvegicus. The test can be described thus: Compound was tested in schedule induced polydipsia in rats expressed as %maximum suppression at minimum effective dose of 30 mg/kg intraperitoneally. Conditions: route intraperitoneal. Format: functional.
Test [8] concerns the target T1, 5-hydroxytryptamine receptor 2C (Rattus norvegicus). The test can be described thus: Efficacy (pEC50) was evaluated for 5-HT2C receptor-mediated stimulation of IP3 formation in vitro in choroid plexus of the rat; inactive. Type of test: functional, tissue-based. The method in brief: as §2
For test [9] the target is unchanged. The test can be described thus: Induction of penile erection in rats following p.o. administration, indicative of 5-HT 2c receptor activation. Format: functional, organism-based. The method, boiled down:
as §1

The subject of test [10] is Rattus norvegicus. The test can be described thus: Compound was tested in schedule induced polydipsia in rats expressed as %maximum suppression at minimum effective dose of 10 mg/kg intraperitoneally. Format: functional. The note with it: route intraperitoneal.

Activity calls are given as the source filed them. No cut-off for these calls is given here. Some results are limits rather than exact numbers.

5-hydroxytryptamine receptor 2A, sequence (P28223 whole entry): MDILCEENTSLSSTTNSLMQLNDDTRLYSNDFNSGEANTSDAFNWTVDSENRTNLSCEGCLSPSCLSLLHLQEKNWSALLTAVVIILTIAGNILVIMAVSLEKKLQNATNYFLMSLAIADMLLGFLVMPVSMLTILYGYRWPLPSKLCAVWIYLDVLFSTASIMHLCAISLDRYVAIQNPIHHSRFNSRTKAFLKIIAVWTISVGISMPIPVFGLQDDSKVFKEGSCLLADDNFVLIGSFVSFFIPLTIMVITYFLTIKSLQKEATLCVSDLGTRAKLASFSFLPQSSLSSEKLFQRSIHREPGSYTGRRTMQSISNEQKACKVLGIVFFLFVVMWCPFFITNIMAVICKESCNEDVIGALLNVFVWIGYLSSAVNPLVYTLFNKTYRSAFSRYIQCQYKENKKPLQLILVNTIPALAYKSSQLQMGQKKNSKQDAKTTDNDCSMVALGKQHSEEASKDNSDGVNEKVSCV

Usually ED50 stands for the dose that gives a 50% effect, or the effect in half of the subjects. For orientation: Ki means the dissociation constant of the complex between target and ligand, obtained from inhibition or displacement. As a reminder, the EC50 is the concentration at which the effect is half-maximal. `C[C@@H](N)Cn1ccc2c(Cl)c(F)ccc21` came in with a median effective dose (ED50) in [1] of 3.3 mg/kg. In addition, in [2], the ED50 result is “inactive”. The figures for the inhibition constant (Ki) in test [3] and in test [5] were 0.00126 µM and 0.01 µM, respectively. For the same molecule, the EC50 in [4] was 0.794 µM. The molecule also had an Efficacy in test [6] of 0.9.

With `CNCCC(Oc1ccc(C(F)(F)F)cc1)c1ccccc1` (stereo not drawn) [FLUOXETINE], the Max suppression in the test with Rattus norvegicus [7] is -11%.

On to `COc1cccc2c1Cc1ccn(CC(C)N)c1-2` (stereo not drawn), for which the ED50 in [1] is > 10 mg/kg. In addition, the “Log EC50” value in test [8] is “inactive”. The Ki in test [3] was 0.1 µM; in test [5] it was 3.16 µM.

With `Cc1ccc2c(c1)-c1c(ccn1CC(C)N)C2(C)C` (stereo not drawn), the ED50 is 0.9 mg/kg in test [1] and 10 mg/kg in [9]. The results for the Ki in test [3] and in [5] were 0.00316 µM and 0.1 µM, respectively. Further, a half-maximal effect in [4] (EC50) was put at 0.2 µM. In addition, the Max suppression in the test on Rattus norvegicus [10] is given as -76%. In [6], this molecule displayed an Efficacy of 1.
